Published values of several laboratories.
Compare with care: the assays were run in different laboratories.
Target: Mitogen-activated protein kinase kinase kinase 5 (MAP3K5, Homo sapiens, UniProt Q99683)
One construct used (Q99683 1-1374): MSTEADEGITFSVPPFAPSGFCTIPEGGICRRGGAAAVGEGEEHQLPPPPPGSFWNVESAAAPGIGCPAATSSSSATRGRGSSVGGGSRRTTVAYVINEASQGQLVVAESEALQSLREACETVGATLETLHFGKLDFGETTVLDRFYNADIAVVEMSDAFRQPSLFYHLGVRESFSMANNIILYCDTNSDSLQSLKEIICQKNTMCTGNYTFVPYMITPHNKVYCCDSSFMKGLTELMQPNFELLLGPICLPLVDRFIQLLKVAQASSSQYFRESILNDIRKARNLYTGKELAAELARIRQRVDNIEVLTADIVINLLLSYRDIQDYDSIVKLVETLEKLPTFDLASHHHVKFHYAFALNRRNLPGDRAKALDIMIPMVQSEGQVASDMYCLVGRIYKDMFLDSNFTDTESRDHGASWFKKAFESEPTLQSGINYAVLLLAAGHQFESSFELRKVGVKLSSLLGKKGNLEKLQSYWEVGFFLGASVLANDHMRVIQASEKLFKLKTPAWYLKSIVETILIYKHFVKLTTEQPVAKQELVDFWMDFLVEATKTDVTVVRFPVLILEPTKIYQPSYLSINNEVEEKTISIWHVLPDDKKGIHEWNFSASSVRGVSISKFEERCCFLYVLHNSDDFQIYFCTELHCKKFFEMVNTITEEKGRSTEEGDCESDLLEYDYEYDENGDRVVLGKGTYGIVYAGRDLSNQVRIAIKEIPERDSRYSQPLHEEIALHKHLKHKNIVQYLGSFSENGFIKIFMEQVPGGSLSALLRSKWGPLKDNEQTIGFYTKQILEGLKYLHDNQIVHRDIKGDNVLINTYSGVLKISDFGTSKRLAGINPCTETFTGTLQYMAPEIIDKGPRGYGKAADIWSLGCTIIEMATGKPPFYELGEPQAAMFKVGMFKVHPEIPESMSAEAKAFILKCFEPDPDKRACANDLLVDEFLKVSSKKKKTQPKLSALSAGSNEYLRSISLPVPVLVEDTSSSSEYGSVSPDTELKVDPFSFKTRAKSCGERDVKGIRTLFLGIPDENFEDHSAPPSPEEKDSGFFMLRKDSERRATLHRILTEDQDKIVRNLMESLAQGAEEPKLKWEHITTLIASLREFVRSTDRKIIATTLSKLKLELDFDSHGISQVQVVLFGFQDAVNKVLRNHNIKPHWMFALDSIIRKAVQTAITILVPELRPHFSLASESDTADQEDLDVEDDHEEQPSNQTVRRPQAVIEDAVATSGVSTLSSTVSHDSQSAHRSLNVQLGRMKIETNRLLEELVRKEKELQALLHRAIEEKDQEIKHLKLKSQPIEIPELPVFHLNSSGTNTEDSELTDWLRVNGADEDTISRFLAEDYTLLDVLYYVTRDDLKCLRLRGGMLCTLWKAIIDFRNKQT

SMILES | effect on | mode | technique | cell line | tested at | quantity | result
FC(F)(F)Oc1cccc(-c2cnc3ccc(-c4ccncc4)nn23)c1 | enzyme activity | inhibitor | radiometric | – | 1 µM | activity vs control | 88%
CC(C)(C)c1nc2c(s1)c1nc(N)ncc1c1ccc(NS(=O)(=O)c3c(F)cccc3F)c(F)c12 | enzyme activity | inhibitor | radiometric | – | 1 µM | remaining activity | 104%
CN1CCC2(CC1)NC(=O)c1c(c3ccc(Cl)c(Cl)c3n1C)C2C#N (racemic) | thermal stability | – | DSF | – | 10 µM | ΔTm | 0.3 °C
CNCc1ccc(-c2cc(-c3nc(-c4ccc(S(=O)(=O)C(C)C)cc4)cnc3N)on2)cc1 | enzyme activity | inhibitor | – | – | 2 µM | inhibition | 0%
CNC(=O)c1cc(Oc2ccc(NC(=O)Nc3ccc(Cl)c(C(F)(F)F)c3)cc2)ccn1 | enzyme activity | inhibitor | – | – | 0.3 µM | inhibition | 0%
CCCS(=O)(=O)Nc1ccc(F)c(C(=O)c2c[nH]c3ncc(-c4ccc(Cl)cc4)cc23)c1F | enzyme activity | inhibitor | – | – | 1 µM | inhibition | < 10%
N#CC1c2c([nH]c3c(Cl)c(Cl)ccc23)C(=O)NC12CCCCC2 (racemic) | thermal stability | – | DSF | – | 10 µM | ΔTm | 0.6 °C
COc1cccc2c(NCc3ccccc3)nc(-n3c(N)nc4ccccc43)nc12 | target engagement in cells | inhibitor | chemoproteomics | – | 20 mM | inhibition | -7.6%
O=C1NC(=O)c2cc(Nc3ccc(F)cc3)c(Nc3ccc(F)cc3)cc21 | cell-free assay | – | – | – | 0.5 µM | remaining signal | 96.6%
COc1cc(Nc2cnc(C#N)c(O[C@H](C)CN(C)C)n2)ncc1-c1cnn(C)c1 | enzyme activity | inhibitor | radiometric | – | 10 µM | remaining activity | 67%
CNC(=O)Nc1ccc2c(c1)[C@@]1(CC2)OC(=O)N(CC(=O)N(Cc2ccc(F)cc2)[C@@H](C)C(F)(F)F)C1=O | cell-free assay | – | competition with immobilised ligand | – | 1 µM | remaining binding | 100%
Cn1c2c(c3ccc(Cl)c(Cl)c31)C(C#N)C(C)(C)NC2=O (stereo not drawn) | thermal stability | – | DSF | – | 10 µM | ΔTm | 2.6 °C
Cc1sc(C(=O)NC2COC2)cc1-n1cc(NC(=O)Nc2c(F)cccc2Cl)cn1 | enzyme activity | inhibitor | – | – | 10 µM | remaining activity | 94%
CN(C)c1ncnc(-c2ccc3nc(Nc4cc(CN5CCN(C(=O)CC(F)(F)F)CC5)ccn4)[nH]c3c2)c1Cl | cell-free assay | – | competition with immobilised ligand | – | 1 µM | remaining binding | 100%
CCCOc1ccc(OC)c(F)c1C(=O)c1ccc(C(=O)N[C@@H]2CNC[C@H]2NC(=O)c2ccc3[nH]ncc3c2)cc1 | enzyme activity | inhibitor | – | – | 10 µM | remaining activity | 83%
Cn1c(=O)n(-c2ccc(C(C)(C)C#N)cc2)c2c3cc(-c4cnc5ccccc5c4)ccc3ncc21 | enzyme activity | inhibitor | – | – | 10 µM | remaining activity | 106%
C[S+]([O-])c1ccc(-c2nc(-c3ccncc3)c(-c3ccc(F)cc3)[nH]2)cc1 (stereo not drawn) | cell-free assay | – | – | – | 0.5 µM | remaining signal | 107%
CCN1CCN(Cc2ccc(NC(=O)c3ccc(C)c(/C=C/c4cnc5[nH]ccc5c4OC)c3)cc2C(F)(F)F)CC1 | target engagement in cells | inhibitor | chemoproteomics | A-375 | 0.5 µM | inhibition | -26.3%

SMILES | effect on | mode | technique | cell line | tested at | quantity | result
CNCc1ccccc1-c1csc([C@@H](C)Nc2nc(C)nc3cc(OC)c(OC)cc23)c1 | cell-free assay | – | competition with immobilised ligand | – | 1 µM | remaining binding | 91%
c1ccc(CNc2nc(N3CCOc4ccccc43)nc3c2CCCC3)cc1 | target engagement in cells | inhibitor | chemoproteomics | – | 20 mM | inhibition | -10.3%
Cc1cnc(NC2CCOCC2)nc1-n1cnc(C(=O)NC(CN)c2cc(F)cc(Cl)c2)c1 (stereo not drawn) | enzyme activity | inhibitor | radiometric | – | 1 µM | remaining activity | 105%
Cc1ccc(NC(=O)c2ccc(C)c(C(F)(F)F)c2)cc1C#Cc1nn(C2CCC(O)CC2)c2ncnc(N)c12 (stereo not drawn) | cell-free assay | – | – | – | 10 µM | remaining signal | 127%
Cc1ccc(Nc2nccc(N(C)c3ccc4c(C)n(C)nc4c3)n2)cc1S(N)(=O)=O | enzyme activity | inhibitor | – | – | 0.3 µM | inhibition | 6%
Cc1cc(NC(=O)c2cccc3cc(-c4cccc5[nH]nc(N)c45)ccc23)ccc1F | enzyme activity | inhibitor | – | – | 0.1 µM | activity vs control | 109%
COc1cc(Cl)c(C(=O)N[C@@H](CN[C@H]2CC[C@@H](N)CC2)Cc2ccc(C#N)cc2)cc1-c1ccc(CN[C@H](C)c2ccc(C)cc2)o1 | enzyme activity | inhibitor | – | – | 1 µM | remaining activity | 94%
CC1(C)NC(=O)c2[nH]c3c(Cl)c(Cl)ccc3c2C1C#N (stereo not drawn) | thermal stability | – | DSF | – | 10 µM | ΔTm | 1.6 °C
Cn1nc(C(F)(F)F)cc1-c1cnc(N2CCc3cc(S(=O)(=O)Nc4c(F)cc(Cl)cc4F)cc(N4CCCC4=O)c32)nc1 | cell-free assay | – | competition with immobilised ligand | – | 1 µM | remaining binding | 100%
Cc1ccc(C(=O)Nc2ccc(CN3CCN(C)CC3)c(C(F)(F)F)c2)cc1C#Cc1cnc2cccnn12 | enzyme activity | inhibitor | – | – | 23.5 nM | remaining activity | 100%
Cc1noc([C@H]2C[C@@H](c3ccc(C(F)(F)F)cc3)CN(C(=O)N3CCS(=O)(=O)C3)C2)n1 | cell-free assay | – | competition with immobilised ligand | – | 1 µM | remaining binding | 100%
CCN1CCN(Cc2ccc(NC(=O)c3ccc(C)c(Oc4ccnc5[nH]ccc45)c3)cc2C(F)(F)F)CC1 | target engagement in cells | inhibitor | chemoproteomics | A-375 | 5 µM | inhibition | -27.1%
CS(=O)(=O)N1CCCC(NC(=O)[C@H](CCC2CCCCC2)NC(=O)c2ccc(CNc3ncnc4c3nnn4-c3ccccc3)cc2)C1 (stereo partly drawn) | cell-free assay | – | competition with immobilised ligand | – | 0.1 µM | remaining binding | 100%
CCN(CC)CCNC(=O)c1c(C)[nH]c(/C=C2\C(=O)Nc3ccc(F)cc32)c1C | enzyme activity | inhibitor | – | – | 0.3 µM | inhibition | 4%
NS(=O)(=O)c1cc(NC(=O)Cc2ccccc2)ccc1Oc1cccc(Cl)c1 | cell-free assay | – | competition with immobilised ligand | – | 1 µM | remaining binding | 100%
CC/C(=N\NC(=O)NCc1cccc(O)c1)c1ccc(O)c(C)c1O | enzyme activity | inhibitor | – | – | 0.1 µM | inhibition | 4%
Cn1c2c(c3ccc(Cl)c(Cl)c31)C(C#N)C1(CCN(C(=O)OC(C)(C)C)CC1)NC2=O (racemic) | thermal stability | – | DSF | – | 10 µM | ΔTm | 0 °C
CC(=O)N1CCC(c2ccc(C(=O)NC3=NCCN3)cc2C(F)(F)F)CC1 | cell-free assay | – | competition with immobilised ligand | – | 1 µM | remaining binding | 100%
